Fibroblast inh = blocks proliferation of human lung fibroblasts; viability, % at 10 µM; LL 47 human lung fibroblast viability, ATP luminescence; hits give low values; hit rate 1.1% among 85,000; AID 719;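 active = viability at or below 50% in the single dose screen; inactive = viability above 50%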;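 also: compound exposure lasted 72 h before the ATP readout; 100% = median luminescence of untreated cell-only wells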
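Assay system: human lung fibroblast line LL 47, low passage. Input: 1,150 fibroblasts seeded per well. Times: overnight cell rest, 72 h compound treatment at 37 °C. Evaluation: % viability of median cell-only signal. Technique: luminescent ATP detection, CellTiter-Glo. Control set: cell-only wells, no compound.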
H69AR inhibit = blocks growth of human H69AR lung tumor cells. H69AR lung tumor viability, ATP luminescence, 72 h; hits give low values. viability, % at 10 µM. hit rate 6% among 85,000. AID 598;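 active = viability at or below 40%; inactive = viability above 40%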;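 also: multidrug resistant small cell line overexpressing MRP-1 efflux transporter; 100% = mean luminescence of untreated control wells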
HUVEC prolif 384 = human endothelial cell proliferation inhibition. HUVEC proliferation, CellTiter-Glo luminescence, 72 h; hits give low values. viability, % at 10 µM (by protocol). hit rate 1.1% among 86,000;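 active = viability at or below 30%; inactive = viability above 30%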;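 also: 100% = median luminescence of DMSO-only cell control wells on each plate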
bCat KO growth = beta-catenin-lacking colon tumor cell growth suppression | HCT116 beta-catenin knockout viability, CellTiter-Glo, 60 h; hits give low values | viability, % at 10 µM | hit rate 1.5% among 140,000;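 active = viability at or under a set limit, the compound median less 4 SD, cut at about 6% in these data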;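 also: 0% = Hyamine 1622 control at 20 µM and 100% = untreated cell control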
PTEN del growth = suppresses growth of cells with PTEN deletion. HCT116 PTEN-null viability, CellTiter-Glo, 60 h; hits give low values. hit rate 1.2% among 140,000. viability, % at 10 µM;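 active = viability at or below a set limit, 4 SD under the median of all tested compounds, cut at about 3.7% in these data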;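 also: PTEN knockout HCT116 line with beta catenin targeted HCT116 as companion control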
* hit, by the source's call. Shown is part of a subset that was picked to be rich in hits.

`CCCCN1C2CCCC1CC(NC(=O)C1CCCCC1)C2` (stereo not drawn) gave Fibroblast inh 106.7, H69AR inhibit 92.1, HUVEC prolif 384 112.0, bCat KO growth 95.5 and PTEN del growth 95.0.
CCCCOc1ccccc1NC(=O)Cn1c(-c2nonc2N)nc2ccccc21 was read as bCat KO growth 1.8* and PTEN del growth 1.6*.
For CCOC(=O)CSc1nc2sc3c(c2c(=O)[nH]1)CC(C)(CC)OC3 (stereo not drawn) the results were Fibroblast inh 106.5, H69AR inhibit 95.4, HUVEC prolif 384 86.0, bCat KO growth 100.7 and PTEN del growth 116.5.
`C=CCN1C(=Nc2cccnc2)SCC1(O)c1ccc(C)cc1` (stereo not drawn) gave Fibroblast inh 86.5, H69AR inhibit 34.1*, HUVEC prolif 384 1.8*, bCat KO growth 19.7 and PTEN del growth 26.9.
`COC(=O)c1ccccc1NC(=O)CSCC(=O)Nc1ccc(F)cc1` gave bCat KO growth 102.9 and PTEN del growth 103.0.
Cc1ccc(CNC(=O)COc2ccc(C(=O)c3ccc(F)cc3)cc2)cc1 was read as bCat KO growth 31.0 and PTEN del growth 29.2.
Cc1c(N=C2SCC(=O)N2/N=C/c2ccccc2)c(=O)n(-c2ccccc2)n1C was read as bCat KO growth 86.2 and PTEN del growth 92.0.
O=C(COC(=O)Cc1cn2ccsc2n1)Nc1nc2ccccc2s1 was read as Fibroblast inh 93.3, H69AR inhibit 7.2*, HUVEC prolif 384 96.3, bCat KO growth 83.2 and PTEN del growth 96.7.
For CCCC(=O)Nc1sc2c(c1C#N)CCCCC2 the results were Fibroblast inh 100.5, H69AR inhibit 98.7, HUVEC prolif 384 82.3, bCat KO growth 0.9* and PTEN del growth 1.0*.
COc1ccccc1NC(=S)NC(=O)/C=C/c1ccco1 was read as bCat KO growth 94.6 and PTEN del growth 81.6.
`COc1cc2nc(CN(C)Cc3nc4ccccc4c(=O)[nH]3)[nH]c(=O)c2cc1OC` gave bCat KO growth 103.1 and PTEN del growth 91.2.
For c1ccc(-c2nnc(-c3ccccn3)nc2NC2CCCCC2)cc1 the results were Fibroblast inh 18.8*, H69AR inhibit 36.7*, HUVEC prolif 384 18.5*, bCat KO growth 4.0* and PTEN del growth 7.2.
For CCN(C(=O)[C@@H]1CCCN1C(=O)c1cccs1)c1nc2cc(Cl)ccc2s1 the results were bCat KO growth 77.8 and PTEN del growth 69.8.
`O=C(NCc1ccco1)c1ccc(Cn2c(=O)c3ccccc3n(Cc3cccc(F)c3)c2=O)cc1` gave Fibroblast inh 65.5, H69AR inhibit 7.7*, HUVEC prolif 384 49.2, bCat KO growth 93.6 and PTEN del growth 79.2.
For O=S(=O)(c1ccc(Cl)cc1)N1CCN(C(=S)Nc2ccc(F)c(Cl)c2)CC1 the results were bCat KO growth 76.1 and PTEN del growth 62.8.
Screening COc1ccc(OC)c(NS(=O)(=O)Cc2ccccc2)c1 returned bCat KO growth 104.8 and PTEN del growth 103.8.
CCOC(=O)N1CCN(C(=O)c2ccc3c(=O)n(Cc4ccccc4OC)c(=S)[nH]c3c2)CC1 was read as Fibroblast inh 89.3, H69AR inhibit 33.9*, HUVEC prolif 384 88.6, bCat KO growth 92.7 and PTEN del growth 84.8.
Screening COC(=O)c1cccc(NS(=O)(=O)c2ccc(OC)cc2)c1C returned Fibroblast inh 85.7, H69AR inhibit 22.8*, HUVEC prolif 384 59.7, bCat KO growth 23.1 and PTEN del growth 27.3.
`COc1ccc(/C=N/N2C(=O)c3ccccc3C2=O)cc1` gave bCat KO growth 101.0 and PTEN del growth 96.6.
CCC(C(=O)NCc1ccccc1OC)n1nc(C)n2c(cc3occc32)c1=O (stereo not drawn) was read as Fibroblast inh 93.3, H69AR inhibit 95.7, HUVEC prolif 384 96.9, bCat KO growth 110.4 and PTEN del growth 98.4.
Screening CC(/C=N/Nc1nnc2c(n1)[nH]c1ccccc12)=C\c1ccco1 returned Fibroblast inh 113.7, H69AR inhibit 34.5*, HUVEC prolif 384 97.5, bCat KO growth 89.0 and PTEN del growth 84.7.
For CC(=O)c1cn(CC(=O)Nc2ccc(C)cc2C)c2ccccc12 the results were Fibroblast inh 91.7, H69AR inhibit 92.8, HUVEC prolif 384 86.5, bCat KO growth 33.6 and PTEN del growth 42.5.
`O=C1C(=O)c2ccc(-c3ccccc3)cc2-c2ccccc21` gave Fibroblast inh 2.7*, H69AR inhibit 1.5*, HUVEC prolif 384 2.2*, bCat KO growth 0.1* and PTEN del growth 0.1*.
`O=C(Nc1ccc(N2CCN(C(=O)c3ccco3)CC2)cc1)c1cccc(F)c1` gave Fibroblast inh 98.9, H69AR inhibit 30.3*, HUVEC prolif 384 82.1, bCat KO growth 54.2 and PTEN del growth 50.2.
For COc1cccc(C(=O)Nc2nnc(-c3ccc(F)cc3)o2)c1 the results were Fibroblast inh 91.3, H69AR inhibit 36.7* and HUVEC prolif 384 55.8.
`COc1ccccc1OCCC(=O)OCC(=O)NC(C)c1ccccc1` (stereo not drawn) gave bCat KO growth 98.6 and PTEN del growth 92.8.
Screening C[n+]1ccccc1COc1ccc(C(C)(C)C)cc1 returned bCat KO growth 79.3 and PTEN del growth 88.9.
Screening CC1(C)CC(=O)C([N+](=O)[O-])=C(NCCCC(=O)O)C1 returned bCat KO growth 91.3 and PTEN del growth 94.2.
CCOC(=O)c1cnc2c(C)cccc2c1NCc1ccco1 was read as Fibroblast inh 99.1, H69AR inhibit 75.0, HUVEC prolif 384 76.6, bCat KO growth 65.9 and PTEN del growth 61.7.
Screening CCC(NC(=O)Nc1nnc(C(F)(F)F)s1)(C(F)(F)F)C(F)(F)F returned Fibroblast inh 28.6*, H69AR inhibit 6.0*, HUVEC prolif 384 22.8*, bCat KO growth 2.1* and PTEN del growth 2.5*.
Screening O=c1c2cccc3c(N4CCOCC4)ccc(c32)c2nc3ccccc3n12 returned Fibroblast inh 92.8, H69AR inhibit 28.0* and HUVEC prolif 384 49.6.
Screening CC1(C)Cc2ccccc2C(NNC(=O)c2ccccn2)=N1 returned Fibroblast inh 46.1*, H69AR inhibit 30.5*, HUVEC prolif 384 85.0, bCat KO growth 8.9 and PTEN del growth 6.2.
For C=CCn1c(SCC(=O)Nc2ncc(Cc3cc(C(F)(F)F)ccc3Cl)s2)nnc1-c1ccncc1 the results were bCat KO growth 100.8 and PTEN del growth 89.8.
Cc1ccc(N2C(N)=C(C#N)C(c3cccnc3)C3=C2CCCC3=O)cc1 (stereo not drawn) was read as Fibroblast inh 93.3, H69AR inhibit 29.6*, HUVEC prolif 384 89.6, bCat KO growth 85.8 and PTEN del growth 92.2.
CC1CN(c2ncnc3c2oc2ccccc23)CC(C)O1 (stereo not drawn) was read as Fibroblast inh 96.6, H69AR inhibit 73.2, HUVEC prolif 384 92.8, bCat KO growth 93.6 and PTEN del growth 90.3.
`CC(=O)c1sc(NC(=O)COc2ccc(C)c(C)c2)nc1C` gave bCat KO growth 90.8 and PTEN del growth 92.9.
